# Experimental data: ChEMBL document CHEMBL1157676, “Carboxymethylated-kappa-casein: a convenient tool for the identification of polyphenolic inhibitors of amyloid fibril formation” (Bioorg Med Chem, 2010)
# Calls of active or inactive are those of the source. The rule behind the calls is not given here.
# Columns and labels:
# [1] = Inhibition of reduced carboxymethylated kappa-casein fibril formation at 50 ug/mL measured every 5 mins after 1000 mins by thioflavin T staining-based binding assay
# Procedure, shortened: (§1)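 RCM-κ-CN (0.5 mg/mL final) in 50 mM sodium phosphate pH 7.2 with 10 µM ThT and test compound (final DMSO ≤1%), incubated at 37 °C unshaken in sealed plates. Fluorescence (ex 440/em 490 nm) was read every 5 min for 1000 min. %FFi = 100×(ΔFc−ΔFs)/ΔFc versus a 1% DMSO control. Duplicates.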
# [2] = Inhibition of reduced carboxymethylated kappa-casein fibril formation measured every 5 mins after 1000 mins by thioflavin T staining-based binding assay
# Procedure, shortened: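 RCM-κ-CN fibrillation (0.5 mg/mL) at 37 °C, pH 7.2 phosphate (50 mM), 10 µM ThT, no shaking. ThT fluorescence 440/490 nm was read every 5 min over 1000 min. Duplicate samples. The positive control IC50 is the mean of four batches.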
# [3] = Inhibition of reduced carboxymethylated kappa-casein fibril formation assessed as formation of shorter and stunted fibrils by transmission electron microscopy
# [4] = Inhibition of reduced carboxymethylated kappa-casein fibril formation at 5 ug/mL measured every 5 mins after 1000 mins by thioflavin T staining-based binding assay; procedure, shortened: as §1
# [5] = Inhibition of reduced carboxymethylated kappa-casein fibril formation at 12.5 ug/mL measured every 5 mins after 1000 mins by thioflavin T staining-based binding assay; procedure, shortened: as §1
# [6] = Inhibition of reduced carboxymethylated kappa-casein fibril formation at 100 ug/mL measured every 5 mins after 1000 mins by thioflavin T staining-based binding assay; procedure, shortened: as §1
# [7] = Inhibition of beta amyloid (1 to 42) fibril formation at 50 ug/mL by thioflavin T staining-based binding assay
# [8] = Inhibition of beta amyloid (1 to 40) fibril formation by thioflavin T staining-based binding assay
# [9] = Inhibition of beta amyloid (1 to 42) fibril formation by thioflavin T staining-based binding assay
# [10] = Inhibition of beta amyloid (1 to 40) fibril formation
# [11] = Selectivity ratio of IC50 for reduced carboxymethylated kappa-casein fibril formation to IC50 for beta amyloid (1 to 40) fibril formation
# [12] = Selectivity ratio of IC50 for reduced carboxymethylated kappa-casein fibril formation to IC50 for beta amyloid (1 to 42) fibril formation
# [13] = Inhibition of reduced carboxymethylated kappa-casein fibril formation at 17 ug/mL measured every 5 mins after 1000 mins by thioflavin T staining-based binding assay; procedure, shortened: as §1
# [14] = Inhibition of beta amyloid (1 to 42) fibril formation
# [15] = Inhibition of beta amyloid (1 to 40) fibril formation after 24 hrs by fluorimetry
SMILES,inhibition [1],IC50 [2],inhibition [3],IC50 [8],IC50 [9],further results
CC(=O)Oc1cc(OC(C)=O)c2c(=O)c(OC(C)=O)c(-c3ccc(OC(C)=O)c(OC(C)=O)c3)oc2c1,90%,6.8 µM,Active,–,–,–
CO/C(=C\c1ccc(OC)c(OC)c1)C(=O)c1c(O)cc(OC)cc1OC,35%,–,–,–,–,–
COc1ccc(-c2coc3cc(O)cc(O)c3c2=O)cc1,–,–,–,–,–,inhibition [4]: 0%
COc1ccc2c(=O)c(O)c(-c3cc(OC)c(OC)cc3CO)oc2c1,–,–,–,–,–,inhibition [5]: 0%
O=c1c(O)c(-c2ccc(O)cc2)oc2cc(O)ccc12,–,–,–,–,–,inhibition [4]: 0%
Oc1ccc([C@H]2Oc3cc(O)cc(O)c3C[C@H]2O)cc1,–,–,–,–,–,inhibition [6]: 17%
O=C1c2c(O)cc(O)cc2O[C@H](c2ccc(O)c(O)c2)[C@H]1O [(+)-TAXIFOLIN],84%,40.1 µM,–,–,–,inhibition [7]: 57%
Oc1cc(O)c2c(c1)O[C@H](c1ccc(O)c(O)c1)[C@H](O)C2 [(-)-EPICATECHIN],7%,–,–,2.8 µM,5.6 µM,–
COc1ccc(-c2coc3cc(O)ccc3c2=O)cc1O [CALYCOSIN],–,–,–,–,–,inhibition [4]: 1%; IC50 [10]: Not Active
Oc1cc(O)c2c(c1)O[C@H](c1ccc(O)c(O)c1)[C@@H](O)C2 [CIANIDANOL],0%,–,–,2.9 µM,5.3 µM,–
O=c1c(-c2ccc(O)cc2)coc2cc(O)ccc12 [DAIDZEIN],25%,–,–,–,–,IC50 [10]: Active
O=C(O[C@@H]1Cc2c(O)cc(O)cc2O[C@@H]1c1cc(O)c(O)c(O)c1)c1cc(O)c(O)c(O)c1 [EPIGALOCATECHIN GALLATE],100%,3.7 µM,–,–,–,inhibition [7]: 100%; Ratio IC50 [11]: 20; Ratio IC50 [12]: 10; IC50 ([10]; read-out: IC50): 0.18 µM
O=c1c(O)c(-c2ccccc2)oc2cc(O)cc(O)c12 [GALANGIN],68%,61 µM,Active,–,–,IC50 [10]: Not Active
O=c1c(-c2ccc(O)cc2)coc2cc(O)cc(O)c12 [GENISTEIN],95%,190 µM,–,–,–,inhibition [7]: 43%; IC50 [10]: Active
O=c1c(O)c(-c2ccc(O)cc2)oc2cc(O)cc(O)c12 [KAEMPFEROL],86%,33 µM,Active,1.7 µM,3.2 µM,Ratio IC50 [11]: 20; Ratio IC50 [12]: 10
O=c1c(O)c(-c2ccc(O)cc2O)oc2cc(O)cc(O)c12 [MORIN],99%,49.5 µM,–,0.24 µM,0.67 µM,inhibition [7]: 94%; Ratio IC50 [11]: 206; Ratio IC50 [12]: 74
O=c1c(O)c(-c2cc(O)c(O)c(O)c2)oc2cc(O)cc(O)c12 [MYRICETIN],–,–,Active,0.29 µM,0.4 µM,inhibition [13]: 92%; IC50 ([10]; read-out: IC50): 0.2 µM; IC50 [14]: 0.34 µM; IC50 [15]: 0.9 µM
O=c1c(O)c(-c2ccc(O)c(O)c2)oc2cc(O)cc(O)c12 [QUERCETIN],84%,13.6 µM,Active,0.24 µM,0.72 µM,inhibition [7]: 95%; Ratio IC50 [11]: 20; Ratio IC50 [12]: 10
O=c1c(O)c(-c2cc(O)c(O)c(O)c2)oc2cc(O)ccc12 [ROBINETIN],–,13.9 µM,Active,–,–,inhibition [4]: 89%
